# bCat KO growth: primary screen for growth suppressors in beta-catenin knockout HCT116 cells (colon tumor, human); HCT116 beta-catenin knockout viability, CellTiter-Glo, 60 h; stronger effect = lower value; viability, % at 10 µM; 140,000 tested, 1.5% active; AID 818, 2007;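 active means viability at or under a set limit, the compound median less 4 SD, cut at about 6% in these data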;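 further: 0% = Hyamine 1622 control at 20 µM and 100% = untreated cell control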
# HCT116 PTEN-null: growth suppression of PTEN-null HCT116, primary screen, cell-based, CellTiter-Glo | viability, % at 10 µM | HCT116 PTEN-null viability, 60 h; stronger effect = lower value | AID 827, 2007 | 140,000 tested, 1.2% active;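 active means viability at or below a set limit, 4 SD under the median of all tested compounds, cut at about 3.7% in these data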;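 further: PTEN knockout HCT116 line with beta catenin targeted HCT116 as companion control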
# Fibroblast inh: antiproliferative effect on LL 47 fibroblasts – human, LL 47 cells, CellTiter-Glo luminescence, primary screen; LL 47 human lung fibroblast viability, ATP luminescence; stronger effect = lower value; viability, % at 10 µM; 85,000 tested, 1.1% active; AID 719, 2007;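 active means viability at or below 50% in the single dose screen; inactive means viability above 50%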;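 further: compound exposure lasted 72 h before the ATP readout; 100% = median luminescence of untreated cell-only wells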
#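 material = human LL 47 lung fibroblast cells | dosing = compounds added from tenfold dosing solution, 0.1% DMSO final | timing = overnight cell rest, 72 h compound treatment at 37 °C | measured by = CellTiter-Glo luminescence measuring cellular ATP | evaluation = % viability versus median cells-only luminescence | control set = cell-only wells, no compound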
# H69AR inhibit: proliferation blockers of H69AR lung cancer cells, primary screen, cell-based, human, 86K library | AID 598, 2007 | viability, % at 10 µM | H69AR lung tumor viability, ATP luminescence, 72 h; stronger effect = lower value | 85,000 tested, 6% active;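 active means viability at or below 40%; inactive means viability above 40%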;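 further: multidrug resistant small cell line overexpressing MRP-1 efflux transporter; 100% = mean luminescence of untreated control wells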
# HUVEC inhibit: inhibitors of HUVEC proliferation, primary screen, cell-based, 384-well; AID 648, 2007; CellTiter-Glo luminescence, 72 h; stronger effect = lower value; viability, % at 10 µM (by protocol); 86,000 tested, 1.1% active;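 active means viability at or below 30%; inactive means viability above 30%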;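 further: 100% = median luminescence of DMSO-only cell control wells on each plate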
# Cav32 inh: Cav3.2 calcium influx blockers – cell-based, Fluo-4 calcium fluorescence, FDSS, MLSMR library, primary screen; Voltage-dependent T-type calcium channel subunit alpha-1H (Homo sapiens), O95180; Cav3.2-expressing cells; stronger effect = lower value; B-score at 10 µM; 100,000 tested, 4% active;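 active means single-dose well whose peak fluorescence ratio is a statistical outlier from its plate by either plate-standardised score or position-corrected B-score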
# * marks the source's active call; other numbers are inactive results; . = no result given. An excerpt weighted towards active compounds, which were near 7.1% of everything screened.
SMILES,bCat KO growth,HCT116 PTEN-null,Fibroblast inh,H69AR inhibit,HUVEC inhibit,Cav32 inh
CCN(CC)c1ccc(/C=c2/sc3nnc(-c4ccccc4C)n3c2=O)cc1,100,102,88,20*,68,-2.9
O=C(Nc1ccc(F)cc1)c1nc[nH]c1C(=O)Nc1ccccc1[N+](=O)[O-],2.8*,1.6*,.,.,.,.
Oc1ccc(CNCC2COc3ccccc3O2)cc1 (centres undefined),96,100,.,.,.,0.15
COc1ccc(-c2c(C)nn(-c3ccccc3)c2N)cc1OC,95,88,100,92,93,1
CCC(C)[C@H](NC(=O)NCCCn1ccnc1)C(=O)OC (some centres undefined),87,103,.,.,.,.
CCN(CC)S(=O)(=O)c1ccc(NC2CCCc3ccccc32)nc1 (centres undefined),0.6*,0.5*,94,87,90,-0.084
c1ccc(CN(Cc2ccco2)C(c2ccncc2)c2nnnn2C2CCCC2)cc1 (centres undefined),77,86,92,57,80,-2.9
Nc1ccc(C(=O)n2c3ccccc3c3ccccc32)cc1,13,15,50*,19*,45,0.26
COc1ccc(-c2cc(C#N)nc(N3CCNCC3)n2)cc1,0.6*,0.4*,2.0*,1.4*,51,.
Cc1cccc(OCC(=O)NNC(=O)C2CCCCC2C(=O)O)c1 (centres undefined),102,101,.,.,.,.
CO/N=C(/CNC(=O)c1ccccc1Cl)c1ccc(Cl)cc1,90,82,.,.,.,.
O=S(=O)(Nc1ccccn1)c1cnc(Cl)c(Br)c1,97,101,.,.,.,.
O=C(CCS(=O)(=O)c1ccccc1)Nc1nc(-c2ccccn2)cs1,.,.,56,4.0*,70,0.85
COc1ccc(S(=O)(=O)Nc2cc(C)ccc2OC)cc1C,90,85,94,44,85,-7.7*
Cc1cccc(-n2c(O)c(C=Nc3ccc4c(c3)OCO4)c3ccccc3c2=O)n1,88,91,91,77,90,-0.18
Cc1ccc2c(c1)-c1c(ssc1=S)C(C)(C)N2C(=O)CSc1nncn1C,67,63,92,79,89,0.14
Cc1ccc(C)c2[nH]c(=O)c(CCNC(=O)C(C)(C)C)cc12,115,106,.,.,.,-0.62
Cc1oc(-c2cccc(Cl)c2)nc1CN1CCCC(C(=O)NCCCN2CCOCC2)C1 (centres undefined),67,79,104,80,80,.
O=S(=O)(NCCSc1ccc(Cl)cc1)c1ccc(F)cc1,71,68,102,87,89,-7.7*
COC(=O)c1ccc(C(=O)OC)c(NC(=O)CSc2cccc[n+]2[O-])c1,60,60,98,2.2*,90,0.16
CC1(C)Cc2c(cnn2-c2ccccc2)-c2c1c1ccccc1n2CC(O)CCl (centres undefined),72,66,92,25*,60,-0.17
COc1ccc(Nc2oc(COc3ccc(Cl)cc3)nc2C#N)cc1,14,37,102,71,79,-0.84
CCCCN(CC)S(=O)(=O)c1ccc(C(=O)Nc2nnc(COC)o2)cc1,55,63,99,42,76,-0.21
CCOC(=O)c1c(C)[nH]c(C(=O)C(C)OC(=O)c2cccc(OCc3c(C)noc3C)c2)c1C (centres undefined),51,63,98,81,83,-4.7*
COc1ccc(C(=O)CSc2nnc(COc3ccc(C#N)cc3)n2-c2ccccc2)cc1,73,77,.,.,.,-0.0068
SMILES,bCat KO growth,HCT116 PTEN-null,Fibroblast inh,H69AR inhibit,HUVEC inhibit,Cav32 inh
CCc1ccc(CN2CCN(C(=O)c3cccc(OC)c3OC)CC2)cc1,31,35,90,76,89,0.39
CN1C(C(=O)NCc2ccc(OC(F)(F)F)cc2)CC2Cn3c(nc4cc(Cl)c(Cl)cc43)C21 (centres undefined),.,.,.,.,.,-2.9
COC(=O)/C=C1\OC(c2ccccc2)=CC1=O,93,89,.,.,.,.
CC(C)c1ccc(NC(=O)COC(=O)CCC(=O)c2cccs2)cc1,84,91,.,.,.,.
O=C(CCC(=O)N(CC(=O)NC1CCCCC1)c1ccc2c(c1)OCO2)Nc1ccccn1,85,94,93,95,100,-5.7*
Cc1ccc(SCC(=O)NCCSC(C)(C)C)cc1,101,99,95,102,91,0.013
COc1ccc(NC(=O)CSc2nnc(-c3cccs3)n2-c2ccccc2)cc1,52,51,39*,46,21*,0.52
CCC(C)Nc1c2c(nc3c(-c4ccccc4)c(C)nn13)CCC2 (centres undefined),83,80,97,30*,94,-0.24
O=C(N/N=C/c1ccc(N2CCCCC2)o1)c1ccccc1[N+](=O)[O-],94,97,.,.,.,.
Cc1onc(-c2c(F)cccc2Cl)c1C(=O)NC1CCSC1=O (centres undefined),88,88,99,86,90,-0.048

# High-throughput results: PubChem BioAssay, several laboratories
